Experimental data from different studies.
Cell line: HL-60
Effect on: cell growth or viability

Nc1ccccc1NC(=O)c1ccc(Cn2cnc3c(Nc4ccc(Br)cc4F)ncnc32)cc1 — IC50 (MTT; 72 h): 0.99 µM
O=C(CSc1nc2ccccc2s1)N/N=C/c1ccc(OCC(=O)Nc2ccc(Br)cc2)cc1 — IC50 (MTS; 72 h): > 100 µM
O=C(NO)c1ccc(Cn2cnc3c(Nc4ccc(Cl)cc4)ncnc32)cc1 — IC50 (MTT; 72 h): 0.62 µM
c1ccc(-c2cc(CNc3cccc4cccnc34)on2)nc1 — IC50 (MTS; 72 h): 64.8 µM
O=C(NO)c1ccc(Cn2cnc3c(Nc4ccc(F)c(Cl)c4)ncnc32)cc1 — IC50 (MTT; 72 h): 2.55 µM
O=C(CSc1nc2ccccc2s1)N/N=C/c1ccc(OCC(=O)Nc2cccc([N+](=O)[O-])c2)cc1 — IC50 (MTS; 72 h): > 100 µM
N#Cc1ccc(-c2cc(COc3cc(C(F)(F)F)nc4ccccc34)on2)cc1 — IC50 (MTS; 72 h): 62.2 µM
O=C(CSc1nc2ccccc2s1)N/N=C/c1ccc(OCC(=O)Nc2cccc(Cl)c2)cc1 — IC50 (MTS; 72 h): > 100 µM
CN1CCc2c(c3ccccc3n2Cc2ccc(C(=O)NO)cc2)C1 — IC50 (CCK-8; 48 h): 8.87 µM
c1ccc(-c2cc(CNc3cccc4cccnc34)on2)cc1 — IC50 (MTS; 72 h): 79.6 µM
Nc1cccc2c1C(=O)N(C1CCC(=O)NC1=O)C2=O (stereo not drawn) — IC50 (CCK-8; 7 days): > 10 µM
C=C1C[C@@]23CC[C@H]4[C@@](C)(CCC[C@@]4(C)C(=O)O)[C@@H]2CC[C@@H]1C3 — IC50 (XTT; 75 h): 155 µM
